# Sampled rows, rich in hits. Any-hit rate of the full collection: about 2.1%.
# CXCR6 block: CXCR6 receptor inhibitors, primary screen, cell-based, beta-arrestin, luminescence, CHO-K1 PathHunter, 1536-well; 360,000 compounds, 0.36% hits; C-X-C chemokine receptor type 6 (Homo sapiens), O00574; AID 602244, 2012; inhibition, % at 20 µM; in the data active = inhibition above about 34%, passing the limit was not always enough;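 also: antagonist mode with CXCL16 agonist at 10 nM final; 0% = 10 nM CXCL16 with DMSO and 100% = unstimulated wells without agonist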
# EBI2 antag: EBI2 receptor antagonists, beta-arrestin recruitment, primary screen, cell-based, luminescence, 7a,25-OHC stimulation, uHTS | G-protein coupled receptor 183 (Homo sapiens), P32249 | 7a,25-OHC stimulated | inhibition, % at 5 µM | 360,000 compounds, 0.81% hits; in the data active = inhibition above about 38%;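 also: enzyme fragment complementation signal reports receptor beta-arrestin coupling in cells; 0% = agonist plus DMSO wells and 100% = wells without agonist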
# APJ antag: antagonists of human apelin receptor APJ, primary screen, CHO-K1 cells, beta-arrestin complementation, luminescence; P35414; inhibition, % at 20 µM; 330,000 compounds, 0.32% hits; AID 2521, 2010;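 active = inhibition above about 40% at 20 µM, limit read from the data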;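 also: cells challenged with 10 nM apelin-13 agonist together with compound; plate controls were apelin-13 plus DMSO wells for no effect and DMSO wells lacking apelin-13 for full effect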
# Target sequence (P35414 whole entry, looked up): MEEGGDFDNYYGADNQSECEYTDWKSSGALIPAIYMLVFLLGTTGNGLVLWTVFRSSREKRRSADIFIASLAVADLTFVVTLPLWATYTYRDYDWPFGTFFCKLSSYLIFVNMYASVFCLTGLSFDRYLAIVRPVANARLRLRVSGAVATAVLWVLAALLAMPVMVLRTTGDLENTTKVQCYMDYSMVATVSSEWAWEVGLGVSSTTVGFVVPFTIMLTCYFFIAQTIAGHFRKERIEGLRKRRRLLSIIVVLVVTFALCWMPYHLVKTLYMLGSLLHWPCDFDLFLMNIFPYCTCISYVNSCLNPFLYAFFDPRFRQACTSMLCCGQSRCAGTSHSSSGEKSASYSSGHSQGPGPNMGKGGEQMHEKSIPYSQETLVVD
# HTR2A ag: mouse Htr2a agonists via beta-arrestin recruitment, primary screen, cell-based, luminescence; 5-hydroxytryptamine receptor 2A (Mus musculus), P35363; CHO-K1 mHTR2A beta-arrestin complementation; percent of 30 µM serotonin response; activation, % at 7.6 µM; 360,000 compounds, 0.66% hits;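 active = activation above a run cutoff, the mean activation of all tested compounds plus 3 SD, cut at about 14% in these data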;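 also: 0% = plate median of compound wells and 100% = 30 µM serotonin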
# APJ ag: agonists of human apelin receptor APJ, primary screen, CHO-K1 cells, PathHunter beta-arrestin, luminescence; P35414; 0% DMSO wells, 100% apelin; activation, % at 20 µM; 330,000 compounds, 0.11% hits; AID 2520, 2010;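 active = activation more than six SD over the plate average, tested at 20 µM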;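 also: 0% = DMSO alone and 100% = apelin-13 at 10 nM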
#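 Test system – PathHunter CHO-K1 APJ (AGTRL-1) beta-arrestin reporter cells · Input – 1000 cells/well · Compound – single test compound dose, 20 µM final, 1% DMSO · Times – compound stimulation 90 min at 25 °C, detection 60 min · Technique – beta-gal luminescence · Read-out basis – APJ–arrestin association signal · Control set – negative DMSO alone, positive Apelin-13 at 10 nM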
# CCR6 antag: CCR6 receptor antagonists, primary screen, cell-based, CHO-K1, luminescence, beta-arrestin, uHTS; CHO-K1 CCR6 PathHunter beta-arrestin, CCL20-stimulated; inhibition, % at 20 µM; 340,000 compounds, 0.49% hits;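 active = compounds whose inhibition of the agonist-driven luminescence signal at 20 µM reaches about 50%, limit read from the data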;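 also: cells stimulated with CCL20 at 14 nM final; plate controls were DMSO with CCL20 for no effect and DMSO without agonist for full effect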
# MOR ag counter: OPRM1 agonists via beta-arrestin recruitment, confirmation, counter-screen for mouse HTR2A agonist project, cell-based, luminescence, single concentration | shares compounds with HTR2A ag | U2OS OPRM1 beta-arrestin PathHunter; DMSO 0%, DAMGO 9.3 µM 100% | activation, % at 9.3 µM | 2,300 compounds, 5.3% hits;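 active = mean activation above the mean of DMSO-only wells plus 3 SD, cut at about 0.5% in these data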
# m5-HT2A ag conf: mouse HTR2A agonists, beta-arrestin recruitment, confirmation, cell-based, luminescence, CHO-K1 PathHunter, triplicate | shares compounds with HTR2A ag | DMSO 0%, 30 µM serotonin 100% | activation, % at 7.6 µM | 2,300 compounds, 19% hits | AID 624381, 2012;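 active = mean activation across triplicates above the hit threshold derived in the original primary screen, cut at about 15% in these data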
# Active calls of the source: *; . = no result given.
SMILES,CXCR6 block,EBI2 antag,APJ antag,HTR2A ag,APJ ag,CCR6 antag,MOR ag counter,m5-HT2A ag conf
Cn1cc([N+](=O)[O-])c(C(=O)N/N=C/c2ccc([N+](=O)[O-])cc2)n1,-3,-10,-16,20*,4,-7,0,37*
Oc1cc2c(cc1CN1CCN(c3ncccn3)CC1)OCO2,4,-2,-4,17*,3,0,-1,123*
CC1CC(C)(C)NC(=S)N1CCCC(=O)NCc1ccccc1 (centres undefined),-6,3,-1,15*,0,-7,-1,-1
O=C(Nc1ccc(Cl)c(S(=O)(=O)N2CCOCC2)c1)c1ccc(Cl)nc1,-11,0,-6,17*,9,0,0,0
O=C(c1cnc2n(c1=O)CCS2)N1CCN(c2ccc(Cl)c(Cl)c2)CC1,-4,-1,15,20*,0,9,-1,4
O=C(N/C(=C\c1cccnc1)C(=O)N1CCCCC1)c1cccc(Br)c1,-4,8,-9,-3,4,6,.,.
CCn1cc(C(=O)NCCCN2CCCC(C)C2)c(=O)c2cc(S(=O)(=O)N3CCOCC3)ccc21 (centres undefined),3,-5,4,21*,0,17,-1,-5
CC1(C(=O)N(CC(=O)NC2CCCC2)C2CCCC2)CC(=O)N=C2C=CC=CN21 (centres undefined),-12,-3,-1,3,-2,-25,.,.
COc1ccc2nc(SCC(=O)Nc3ccccc3)[nH]c2c1,-6,2,1,19*,1,0,0,-1
CCC(=O)N1CCN(c2nnc(-c3ccccc3)c3ccccc23)CC1,5,1,16,-2,-1,7,.,.
CCN(CC)C(=O)Oc1ccc(Cl)c2cccnc12,-12,-3,-4,0,0,10,.,.
Cc1ccc(CN2CC(N3CCN(Cc4cccc(C)c4)CC3)CS2(=O)=O)cc1 (centres undefined),-3,-2,.,31*,.,.,0,11
CCOc1ccccc1CN1CCNC(=O)C1CC(=O)NCc1cc(C)n(C)n1 (centres undefined),-10,-2,-4,-5,-5,5,.,.
CCOc1cccc(CN2CCCC(N3CCN(c4cccc(Cl)c4)CC3)C2)c1O (centres undefined),1,10,2,-5,-2,12,.,.
Cc1cnc(CN(C)C(=O)C2CCC(=O)N(CCc3ccccc3)C2)[nH]1 (centres undefined),5,3,6,20*,-1,3,-1,-3
CCN(Cc1ccccc1)C(=O)C(=O)c1cn(CC(=O)N2CCCC2)c2ccccc12,3,13,1,16*,-4,6,-1,-3
CCOc1ccc(N2C(=O)CC(NCCc3c[nH]c4ccccc34)C2=O)cc1 (centres undefined),3,14,-17,19*,-1,-7,0,-2
FC(F)(F)c1cccc(NC(=S)Nc2ccc(Cl)cc2Cl)c1,-10,-4,-7,1,0,5,.,.
O=C(NCCCN1CCCC1=O)c1ccccc1OCc1ccc(Cl)cc1Cl,5,-8,17,1,-4,20,.,.
CCN(CCCNC(=O)C1CCCN(S(=O)(=O)c2cnc[nH]2)C1)c1ccccc1 (centres undefined),-1,-9,2,18*,8,6,0,-2
CCc1noc(C)c1C(=O)Nc1nc(-c2ccccc2)c(C(C)=O)s1,1,-4,0,35*,-4,19,-1,9
O=C1c2cccc([N+](=O)[O-])c2C(=O)N1C1CCCCC1,-7,6,-11,1,-3,-26,.,.
Oc1c(/C=N/c2ccccn2)sc2ccccc12,2,-11,-31,15*,6,-6,0,-2
COc1ccc(/C=N/NC(=O)CN(C)S(=O)(=O)c2ccc(NC(C)=O)cc2)cc1,0,-6,-10,3,-1,5,.,.
O=P(Nc1ccccc1)(Nc1ccccc1)c1ccccc1,-4,-2,.,15*,.,-4,-1,-3
SMILES,CXCR6 block,EBI2 antag,APJ antag,HTR2A ag,APJ ag,CCR6 antag,MOR ag counter,m5-HT2A ag conf
CCc1ccc(NC(=O)CN2C(=O)CC(C)S(=O)(=O)c3ccccc32)cc1 (centres undefined),5,-3,4,0,-5,-5,.,.
O=C(CCc1n[nH]c(=O)[nH]c1=O)N1CCCCC1,0,-4,8,16*,-1,-6,0,-1
S=c1[nH]nc(C2CCCCC2)n1Cc1ccccc1,2,9,-3,15*,-5,8,0,-2
COC(=O)C(CCSC)NC(=O)Cn1ncc2c(=O)oc3ccccc3c21 (centres undefined),4,-8,4,23*,6,1,-1,0
Cc1cc(C(C)(C)C)c(O)c(C)c1CC1=NCCN1,7,-5,24,32*,-3,5,-1,41*
COc1ccccc1C(=O)C1CCCN(Cc2ccc3c(c2)OCCO3)C1 (centres undefined),8,-5,8,33*,-5,13,-1,16*
Cc1ccc(C(=O)Nc2ccc(S(=O)(=O)N3CCCC3)cc2)cc1,1,8,6,0,3,-5,.,.
CC1(C)N=C(N)N=C(N)N1c1cc(Cl)ccc1Cl,-3,-22,.,23*,.,.,0,-1
CCOCC(=O)N1CCC(Cc2ccccc2)CC1,-17,10,6,-1,1,-6,.,.
O=C(/C=C/c1ccco1)Nc1ccccc1C(=O)O,2,-13,-8,4,-3,11,.,.
